Source: ChEMBL document CHEMBL1152313, “Cytotoxic and HIF-1alpha inhibitory compounds from Crossosoma bigelovii” (J Nat Prod, 2009)
Activity calls are given as the source filed them. No cut-off for these calls is given here.

Columns and labels:
U-251 [1] = test: Growth inhibition of human U251 cells stably transfected with pGL3 plasmid after 24 hrs; assay type: cell-based; details: u-251, 24 h
[2] = molecular target: T1, Hypoxia inducible factors; HIF-1-alpha, HIF-2-alpha (Homo sapiens, UniProt Q16665+Q99814); test: Inhibition of HIF1 activation in human U251 cells stably transfected in pGL2-TK-HRE plasmid under hypoxic condition after 16 to 24 hrs by luciferase reporter gene assay; assay type: cell-based; details: u-251
U-251 [3] = test: Growth inhibition of human U251 cells stably transfected with pGL2-TK-HRE plasmid after 24 hrs; assay type: cell-based; details: u-251, 24 h
A549 = test: Cytotoxicity against human A549 cells by MTT assay; assay type: functional
HT-29 = test: Cytotoxicity against human HT-29 cells by MTT assay; assay type: functional
Method in brief: (§1)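 Cells were grown in MEM with 10% fetal calf serum, 0.1 g L⁻¹ penicillin G and 0.1 g L⁻¹ streptomycin sulfate. They were seeded into 96-well plates one day before dosing and incubated overnight at 37 °C. Compounds were dissolved in DMSO, diluted in medium to several concentrations and left on the cells for six days. Survival was read colorimetrically by MTT at 547 nm, with adriamycin as reference.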

MCF7 = test: Cytotoxicity against human MCF7 cells by MTT assay; assay type: functional; method in brief: as §1
U-251 [4] = test: Reduction in VEGF mRNA expression in wild type human U251 cells under hypoxic condition after 8 hrs; assay type: functional, cell-based
Method in brief: (§2)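 Wild-type U251 cells treated 8 or 16 h under hypoxia (1% O₂, 37 °C). Total RNA isolated; 500 ng reverse-transcribed (10 min 25 °C, 30 min 48 °C, 5 min 95 °C). VEGF or CA9 transcript quantified by real-time PCR on 5 ng cDNA in triplicate (2 min 50 °C, 10 min 95 °C, then 40 cycles of 15 s 95 °C and 1 min 60 °C).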

U-251 [5] = test: Reduction in carbonic anhydrase 9 mRNA expression in wild type human U251 cells under hypoxic condition at 0.1 uM after 8 hrs; assay type: functional, cell-based; method in brief: as §2
[6] = molecular target: T1, Hypoxia inducible factors; HIF-1-alpha, HIF-2-alpha; test: Inhibition of HIF1 activation in human U251 cells stably transfected in pGL2-TK-HRE plasmid under hypoxic condition assessed as reduction of luciferase expression at 0.062 uM after 16 to 24 hrs by luciferase reporter gene assay; assay type: cell-based; set-up: scale not given: the % may be the effect or the level left; details: U-251
[7] = molecular target: T1, Hypoxia inducible factors; HIF-1-alpha, HIF-2-alpha; test: Inhibition of HIF1 activation in human U251 cells stably transfected in pGL3 plasmid under hypoxic condition assessed as reduction of luciferase expression at 0.062 uM after 16 to 24 hrs by luciferase reporter gene assay; assay type: cell-based; set-up: scale not given: the % may be the effect or the level left; details: U-251
U-251 [8] = test: Inhibition of HIF1alpha protein expression in wild type human U251 cells under hypoxic condition at 0.025 uM treated 8 hrs before hypoxia induction; assay type: functional, cell-based
U-251 [9] = test: Reduction in VEGF mRNA expression in wild type human U251 cells under hypoxic condition after 16 hrs; assay type: functional, cell-based; method in brief: as §2
U-251 [10] = test: Inhibition of HIF1alpha protein expression in wild type human U251 cells under hypoxic condition at 0.025 uM treated 16 hrs before hypoxia induction; assay type: functional, cell-based
[11] = molecular target: T1, Hypoxia inducible factors; HIF-1-alpha, HIF-2-alpha; test: Inhibition of HIF1 activation in human U251 cells transiently transfected in pGL2-TK-HRE plasmid under hypoxic condition at 0.1 to 0.005 uM after 16 hrs by luciferase reporter gene assay; assay type: cell-based; details: U-251
Method in brief: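 Wild-type U251 cells transiently transfected with pGL2-TK-HRE using Effectene for 16 h. Medium then changed and compound added for 16 h under hypoxia (1% O₂, 5% CO₂, 37 °C) or normoxia (21% O₂). Luciferase read with Steady Glo reagent.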

U-251 [12] = test: Reduction in carbonic anhydrase 9 mRNA expression in wild type human U251 cells under hypoxic condition at 0.1 uM after 16 hrs; assay type: functional, cell-based; method in brief: as §2

| SMILES | Activity (U-251 [1]) | EC50 [2] [nM] | Activity (U-251 [3]) | GI50 (A549) [nM] | GI50 (HT-29) [nM] | GI50 (MCF7) [nM] | further results |
| --- | --- | --- | --- | --- | --- | --- | --- |
| CO[C@H]1C[C@H](O[C@H]2CC[C@]3(C=O)[C@H]4CC[C@]5(C)[C@@H](C6=CC(=O)OC6)CC[C@]5(O)[C@@H]4CC[C@]3(O)C2)O[C@H](C)[C@H]1O[C@@H]1O[C@H](CO[C@@H]2O[C@H](CO)[C@@H](O)[C@H](O)[C@H]2O)[C@@H](O)[C@H](O)[C@H]1O | Non-toxic | 40 | Non-toxic | – | – | – | – |
| CO[C@H]1C[C@H](O[C@H]2CC[C@]3(C=O)[C@H]4CC[C@]5(C)[C@@H](C6=CC(=O)OC6)CC[C@]5(O)[C@@H]4CC[C@]3(O)C2)O[C@H](C)[C@H]1O[C@@H]1O[C@H](CO)[C@@H](O)[C@H](O)[C@H]1O | Non-toxic | – | Non-toxic | – | – | – | – |
| CO[C@H]1[C@H](O[C@H]2CC[C@]3(C=O)[C@H]4CC[C@]5(C)[C@@H](C6=CC(=O)OC6)CC[C@]5(O)[C@@H]4CC[C@]3(O)C2)O[C@H](C)C[C@H]1O[C@@H]1O[C@H](CO)[C@@H](O)[C@H](O)[C@H]1O | Non-toxic | 600 | Non-toxic | 8 | 70 | 10 | – |
| Cc1cc(=O)c2c(O)cc(O[C@@H]3O[C@H](CO[C@@H]4O[C@@H](C)[C@H](O)[C@@H](O)[C@H]4O)[C@@H](O)[C@H](O)[C@H]3O)cc2o1 | – | – | – | 400 | 6000 | 800 | – |
| COc1c(O[C@@H]2O[C@H](CO[C@@H]3O[C@@H](C)[C@H](O)[C@@H](O)[C@H]3O)[C@@H](O)[C@H](O)[C@H]2O)cc2oc(C)cc(=O)c2c1O | – | – | – | 400 | 6000 | 800 | – |
| CC[C@@]1(O)C(=O)OCc2c1cc1n(c2=O)Cc2cc3c(CN(C)C)c(O)ccc3nc2-1 | – | – | – | – | – | – | Activity (U-251 [4]): inactive |
| C[C@@H]1O[C@@H](O[C@H]2CC[C@]3(C=O)[C@H]4CC[C@]5(C)[C@@H](C6=CC(=O)OC6)CC[C@]5(O)[C@@H]4CC[C@]3(O)C2)[C@H](O)[C@H](O)[C@H]1O [CONVALLATOXIN] | Non-toxic | 20 | Non-toxic | – | – | – | Activity (U-251 [5]): Active; Activity [6]: 77%; Activity [7]: 50%; Activity (U-251 [4]): Active; Activity (U-251 [8]): Active; Activity (U-251 [9]): Active; Activity (U-251 [10]): Active; Activity [11]: Active; Activity (U-251 [12]): Active |
| COc1cccc2c1C(=O)c1c(O)c3c(c(O)c1C2=O)C[C@@](O)(C(=O)CO)C[C@@H]3O[C@H]1C[C@H](N)[C@H](O)[C@H](C)O1 [DOXORUBICIN] | – | 120 | – | 7 | 60 | 100 | – |
| COc1cc(O)c2c(=O)cc(C)oc2c1 [EUGENIN] | – | – | – | 14000 | 25000 | 10000 | – |
| Cc1cc(=O)c2c(O)cc(O)cc2o1 [NOREUGENIN] | – | – | – | > 50000 | > 50000 | > 50000 | – |
| COc1c(O)cc2oc(C)cc(=O)c2c1O [PISONIN B] | – | – | – | 225000 | 180000 | > 450000 | – |
| C[C@]12CC[C@H]3[C@@H](CC[C@]4(O)C[C@@H](O)CC[C@]34C=O)[C@@]1(O)CC[C@@H]2C1=CC(=O)OC1 [STROPHANTHIDIN] | Non-toxic | – | Non-toxic | – | – | – | – |
